The T/C is the result in the treated group divided by that in the control group, in per cent.

In series [1] the test system is Mus musculus. Put plainly: Toxicity day evaluation was carried out on day 5 for animal dosed with 200 mg/kg compound; 5/5. It is filed as organism-based. Further details: dose 200 mg/kg. The note with it: in vivo.
For series [2], the system named is Mus musculus. Description: Ability of 50 mg/kg of compound to kill tumor cells in mice is expressed as the log of the tumor cell population at the onset of treatment minus the log of the tumor cell population at the end of treatment. It is filed as functional.
The test system of series [3] is Mus musculus. Put plainly: Ability of 100 mg/kg of compound to kill tumor cells in mice is expressed as the log of the tumor cell population at the onset of treatment minus the log of the tumor cell population at the end of treatment. It is filed as functional.
The test system of series [4] is Mus musculus. Description: Body Weight Difference (BWD) of test animals administered with 50 mg/kg compound is determined on day 5 for P388 tumor cells. It is filed as functional. The gist of the method:
(§1)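 P388 leukaemia: about 10^6 cells in ascitic fluid inoculated ip on day 0 (CD2F1 mice). Compound given ip in normal saline as a freshly prepared solution or suspension, once daily on days 1–5. Treated-minus-control body weight difference in g, taken as day 5 minus day 1 weight. Groups of six.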

Series [5] relates to Mus musculus. Put plainly: Body Weight Difference (BWD) of test animals administered with 200 mg/kg compound is determined on day 5 for P388 tumor cells. It is filed as functional. The gist of the method: as §1
The subject of series [6] is Mus musculus. Description: Toxicity day evaluation was carried out on day 5 for animal dosed with 400 mg/kg compound; 4/5. Further details: dose 400 mg/kg. It is filed as organism-based. The note with it: in vivo.
For series [7], the system named is Mus musculus. Description: Body Weight Difference (BWD) of test animals administered with 400 mg/kg compound is determined on day 5 for P388 tumor cells. It is filed as functional. The gist of the method:
as §1

The test system of series [8] is Mus musculus. Put plainly: Toxicity day evaluation was carried out on day 5 for animal dosed with 100 mg/kg compound; 5/5. It is filed as organism-based. Further details: dose 100 mg/kg. The note with it: in vivo.
For series [9], the system named is Mus musculus. Description: Toxicity day evaluation was carried out on day 5 for animal dosed with 50 mg/kg compound; 5/5. Further details: dose 50 mg/kg. It is filed as organism-based. The following applies: in vivo.
Series [10] relates to Mus musculus. Put plainly: Body Weight Difference (BWD) of test animals administered with 100 mg/kg compound is determined on day 5 for P388 tumor cells. It is filed as functional. The gist of the method:
as §1

The test system of series [11] is Mus musculus. Description: Toxicity day evaluation was carried out on day 5 for animal dosed with 200 mg/kg compound. Number of animals in initial test groups were 6. Further details: dose 200 mg/kg. It is filed as organism-based. The following applies: in vivo.
For series [12], the system named is Mus musculus. Put plainly: Body Weight Difference (BWD) of test animals with P388 administered with 50 mg/kg compound is determined. It is filed as functional. A digest of the protocol:
as §1

For series [13], the system named is Mus musculus. Description: Ability of 50 mg/kg of compound to kill P388 tumor cells in mice is expressed as the log of the tumor cell population at the onset of treatment minus the log of the tumor cell population at the end of treatment. It is filed as functional. The gist of the method:
(§2)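 P388 leukemia, 10^6 cells implanted ip on day 0. Drug given ip daily on days 1-5 as a saline suspension freshly prepared before injection. Log cell kill is computed from survival, with % T/C taken as median survival time of treated versus control mice.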

The test system of series [14] is Mus musculus. Put plainly: Body Weight Difference (BWD) of test animals with P388 administered with 25 mg/kg compound is determined. It is filed as functional. A digest of the protocol: as §1
For series [15], the system named is Mus musculus. Description: Body Weight Difference (BWD) of test animals administered with 100 mg/kg compound is determined. It is filed as functional.
Series [16] deals with Mus musculus. Description: Ability of 25 mg/kg of compound to kill P388 tumor cells in mice is expressed as the log of the tumor cell population at the onset of treatment minus the log of the tumor cell population at the end of treatment. It is filed as functional. The gist of the method:
as §2

The test system of series [17] is Mus musculus. Description: Toxicity day evaluation was carried out on day 5 for animal dosed with 400 mg/kg compound. Number of animals in initial test groups were 6. It is filed as organism-based. Further details: dose 400 mg/kg. The following applies: in vivo.
In series [18] the test system is Mus musculus. Put plainly: The percent of the median survival time of test mice compared to control mice is determined for mice administered with 25 mg/kg compound. It is filed as functional.
Series [19] concerns Mus musculus. Put plainly: Toxicity day evaluation was carried out on day 5 for animal dosed with 50 mg/kg compound. Number of animals in initial test groups were 6. It is filed as organism-based. Further details: dose 50 mg/kg. The note with it: in vivo.
For series [20], the system named is Mus musculus. Put plainly: Body Weight Difference (BWD) of test animals with P388 administered with 200 mg/kg compound is determined. It is filed as functional. A digest of the protocol:
as §1

Series [21] has as its system Mus musculus. Description: Toxicity day evaluation was carried out on day 5 for animal dosed with 25 mg/kg compound. Number of animals in initial test groups were 6. It is filed as organism-based. Further details: dose 25 mg/kg. The note with it: in vivo.
The test system of series [22] is Mus musculus. Put plainly: Body Weight Difference (BWD) of test animals with P388 administered with 400 mg/kg compound is determined. It is filed as functional. A digest of the protocol:
as §1

In series [23] the test system is Mus musculus. Description: Toxicity day evaluation was carried out on day 5 for animal dosed with 100 mg/kg compound. Number of animals in initial test groups were 6. It is filed as organism-based. Further details: dose 100 mg/kg. The note with it: in vivo.

For the molecule `CNC(=O)OCc1nc(SC)n(-c2ccccc2)c1COC(=O)NC`, the “Survivors / animals tested” value is on record as 5 in the series on Mus musculus [1], 4 in the series with Mus musculus [6], 5 in the series on Mus musculus [8] and 5 with Mus musculus [9]. For the same molecule, the figures for the KE with Mus musculus [2] and in the series on Mus musculus [3] were 0.6 and 0.17, respectively. Moreover, the BWD in the series with Mus musculus [4] is -1.4 g; with Mus musculus [5] it was -3 g; in the series on Mus musculus [7], -5.2 g; with Mus musculus [10] it was -1.6 g.
Turning to `COc1nc(COC(=O)NC(C)C)c(COC(=O)NC(C)C)n1C`, the “Survivors / animals tested” value in the series with Mus musculus [11], with Mus musculus [17], with Mus musculus [19], in the series on Mus musculus [21] and with Mus musculus [23] was 6 throughout. Further, the BWD in the series on Mus musculus [12] is -1 g; in the series with Mus musculus [14] it was -0.1 g; in the series with Mus musculus [15], -2.1 g; in the series on Mus musculus [20], -2.6 g; in the series with Mus musculus [22] it was -4.2 g. Also, the KE with Mus musculus [13] is listed as 0.54; with Mus musculus [16] it was -0.6. This molecule had a T/C in the series on Mus musculus [18] of 130%.

Source of the values: ChEMBL document CHEMBL1124663, “Design, synthesis, antineoplastic activity, and chemical properties of bis(carbamate) derivatives of 4,5-bis(hydroxymethyl)imidazole” (J Med Chem, 1989).
